Among the data in ChEMBL document CHEMBL1126744, “Synthesis and structure-activity relationships of phenyl-substituted benzylamine antimycotics: a novel benzylbenzylamine antifungal agent for systemic treatment” (1993) are MIC, ED50 and Cure values, retold here.

In brackets after ≈: the same amount, converted by molar mass. Some results are limits rather than exact numbers.

One may read the MIC as the lowest concentration found to suppress growth. A word on the ED50: it is the dose that gives a 50% effect, or the effect in half of the subjects. Lower therefore signals greater potency.

The test system of test [1] is Candida albicans. Nature of the test: In vitro antifungal activity against Candida albicans delta9 expressed as MIC (mg/L). It counts as functional. The procedure, abridged: (§1)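 Tube broth dilution in malt extract broth (pH 4.8). Blastospores came from yeast nitrogen base cultures shaken at 37 °C for about 30 h. Compounds in DMSO were serially diluted in the broth. After 48 h at 30 °C, MIC was taken as the lowest concentration without macroscopically detectable growth.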

Another test has as its system Sporothrix schenckii. The test is described as follows: In vitro antifungal activity against Sporothrix schenck ii expressed as MIC (mg/L). It is filed as functional. An outline of the steps: (§2)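 Fungi were grown on Kimmig agar (30 °C, 21 days) and harvested with a spatula. They were tested in glass tubes of Sabouraud's dextrose broth (pH 6.5) containing DMSO-dissolved compound serially diluted in medium. After 7 days at 30 °C, MIC was read as the lowest concentration with no macroscopically visible growth.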

Test [2] relates to Candida albicans. Nature of the test: In vitro antifungal activity against Candida albicans delta124 expressed as MIC (mg/L). It counts as functional. An outline of the steps: as §1
The next test deals with Trichophyton benhamiae. The test is described as follows: In vitro antifungal activity against Trichophyton mentagrophytes expressed as MIC (mg/L). It is filed as functional, Arthroderma benhamiae. The procedure, abridged:
as §2

Another test relates to Candida parapsilosis. The test is described as follows: In vitro antifungal activity against Candida parapsilosis delta39 expressed as MIC (mg/L). It is filed as functional. The settings on record: Lodderomyces parapsilosis. The procedure, abridged:
as §1

The subject of a further test is Aspergillus fumigatus. Nature of the test: In vitro antifungal activity against Aspergillus fumigatus expressed as MIC (mg/L). It counts as functional. An outline of the steps:
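Broth dilution in glass tubes with Sabouraud's dextrose broth (pH 6.5). Inoculum was filamentous growth scraped from Kimmig agar cultures (30 °C, 21 days). Compounds were dissolved in DMSO and serially diluted in medium. Tubes were incubated 72 h at 30 °C. MIC is the lowest concentration with no macroscopically visible growth.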

In a further test the test system is Microsporum canis. The test is described as follows: In vitro antifungal activity against Microsporum canis expressed as MIC (mg/L). It is filed as functional. The procedure, abridged:
as §2

Test [3] deals with Cavia porcellus. Nature of the test: In vivo inhibition in guinea pig trichophytosis model. It counts as functional.
Test [4] relates to Cavia porcellus. Nature of the test: Percent mycological cure at a dose of 8 mg/kg per day in guinea pig trichophytosis model (treatment once daily for 9 days starting on the day of inoculation). It is filed as functional.
Test [5] has as its system Cavia porcellus. The test is described as follows: Percent mycological cure in guinea pig skin candidosis model (topical treatment twice daily for 5 days starting 3 days after inoculation) using 2% solution (ED50=1.32%). It counts as functional.

For `CC(=O)N(c1ccccc1)c1ccc(CN(C)Cc2cccc3ccccc23)cc1`, the MIC is greater than 200 µg/mL against Candida albicans [1]; greater than 200 µg/mL with Sporothrix schenckii; greater than 200 µg/mL in the test on Candida albicans [2]; 0.8 µg/mL (≈ 2.03 µM) in the test with Trichophyton benhamiae; greater than 200 µg/mL with Candida parapsilosis; greater than 200 µg/mL in the test on Aspergillus fumigatus. In the test with Microsporum canis, this compound returned an MIC of 3.13 µg/mL (≈ 7.93 µM).

Take `CC(=O)N1CCN(c2ccc(OCC3COC(Cn4ccnc4)(c4ccc(Cl)cc4Cl)O3)cc2)CC1` (configuration not stated) [KETOCONAZOLE]: the ED50 in the test on Cavia porcellus [3] was determined as 50.8 mg/kg/day.

On to `CN(Cc1ccc(-c2ccccc2)cc1)Cc1cccc2ccccc12`, for which the minimal inhibitory concentration (MIC) is greater than 200 µg/mL in the test with Candida albicans [1]; greater than 200 µg/mL with Sporothrix schenckii; greater than 200 µg/mL in the test with Candida albicans [2]; 10 µg/mL (≈ 29.6 µM) against Trichophyton benhamiae; greater than 200 µg/mL against Candida parapsilosis; greater than 200 µg/mL in the test with Aspergillus fumigatus. This compound also yielded an MIC in the test with Microsporum canis greater than 200 µg/mL.

`CN(Cc1ccc(/C=C/c2ccccc2)cc1)Cc1cccc2ccccc12`: the minimum inhibitory concentration (MIC) in the test on Candida albicans [1] was greater than 200 µg/mL; in the test on Sporothrix schenckii it was greater than 200 µg/mL; in the test with Candida albicans [2], greater than 200 µg/mL; against Trichophyton benhamiae, 0.1 µg/mL (≈ 0.275 µM); with Candida parapsilosis, greater than 200 µg/mL; in the test with Aspergillus fumigatus, greater than 200 µg/mL. Besides, the lowest concentration to inhibit growth with Microsporum canis (MIC) was 0.01 µg/mL (≈ 0.0275 µM).

Consider `CN(Cc1ccc(C(C)(C)c2ccccc2)cc1)Cc1cccc2ccsc12`, for which the MIC in the test with Candida albicans [1] is 0.4 µg/mL (≈ 1.04 µM); against Sporothrix schenckii it was 0.2 µg/mL (≈ 0.519 µM); against Candida albicans [2] it was 0.8 µg/mL (≈ 2.07 µM); against Trichophyton benhamiae it was 0.003 µg/mL (≈ 0.00778 µM); against Candida parapsilosis, 0.05 µg/mL (≈ 0.13 µM); against Aspergillus fumigatus, 0.1 µg/mL (≈ 0.259 µM). The compound also displayed an MIC in the test with Microsporum canis of 0.003 µg/mL (≈ 0.00778 µM).

As for `C=C(c1ccccc1)c1ccc(CN(C)Cc2cccc3ccccc23)cc1`, the MIC against Candida albicans [1] was greater than 200 µg/mL; with Sporothrix schenckii, 1.56 µg/mL (≈ 4.29 µM); against Candida albicans [2], greater than 200 µg/mL; with Trichophyton benhamiae, 0.01 µg/mL (≈ 0.0275 µM); against Candida parapsilosis it was 0.8 µg/mL (≈ 2.2 µM); in the test on Aspergillus fumigatus it was greater than 200 µg/mL. 0.01 µg/mL (≈ 0.0275 µM) was the least that counted as inhibitory with Microsporum canis (MIC).

On to `CN(Cc1ccc(C(C)(C)c2ccccc2)cc1)Cc1cccc2ccccc12`, for which the MIC in the test on Candida albicans [1] is 0.8 µg/mL (≈ 2.11 µM); against Sporothrix schenckii, 0.2 µg/mL (≈ 0.527 µM); in the test on Candida albicans [2], 1.56 µg/mL (≈ 4.11 µM); with Trichophyton benhamiae it was 0.006 µg/mL (≈ 0.0158 µM); against Candida parapsilosis it was 0.1 µg/mL (≈ 0.263 µM); in the test with Aspergillus fumigatus it was 0.1 µg/mL (≈ 0.263 µM). In the test with Microsporum canis, this compound yielded an MIC of 0.003 µg/mL (≈ 0.0079 µM). The same compound showed an ED50 in the test with Cavia porcellus [3] of 4.6 mg/kg/day. The values for the Cure with Cavia porcellus [4] and with Cavia porcellus [5] were 100% and 90%, respectively.

For `Cc1ccc(C(C)(C)c2ccc(CN(C)Cc3cccc4ccccc34)cc2)cc1`, the MIC in the test on Candida albicans [1] is 6.25 µg/mL (≈ 15.9 µM); against Sporothrix schenckii, 0.4 µg/mL (≈ 1.02 µM); against Candida albicans [2], 6.25 µg/mL (≈ 15.9 µM); in the test with Trichophyton benhamiae, 0.1 µg/mL (≈ 0.254 µM); with Candida parapsilosis, 0.1 µg/mL (≈ 0.254 µM); with Aspergillus fumigatus it was 12.5 µg/mL (≈ 31.8 µM). The MIC against Microsporum canis came out at 0.1 µg/mL (≈ 0.254 µM).

On to `CN(C/C=C/C#CC(C)(C)C)Cc1cccc2ccccc12` [TERBINAFINE], for which the MIC was 6.25 µg/mL (≈ 21.4 µM) in the test on Candida albicans [1]; 0.4 µg/mL (≈ 1.37 µM) with Sporothrix schenckii; 25 µg/mL (≈ 85.8 µM) against Candida albicans [2]; 0.003 µg/mL (≈ 0.0103 µM) against Trichophyton benhamiae; 0.8 µg/mL (≈ 2.75 µM) against Candida parapsilosis; 0.8 µg/mL (≈ 2.75 µM) with Aspergillus fumigatus. For the same compound, the MIC in the test on Microsporum canis stood at 0.006 µg/mL (≈ 0.0206 µM).

`CN(Cc1ccc(C(C)(C)c2ccccc2)cc1)Cc1cccc2c(Cl)csc12`: the MIC worked out at 1.56 µg/mL (≈ 3.71 µM) against Candida albicans [1]; 0.8 µg/mL (≈ 1.9 µM) against Sporothrix schenckii; 1.56 µg/mL (≈ 3.71 µM) against Candida albicans [2]; 0.02 µg/mL (≈ 0.0476 µM) in the test with Trichophyton benhamiae; 0.1 µg/mL (≈ 0.238 µM) against Candida parapsilosis; 0.2 µg/mL (≈ 0.476 µM) against Aspergillus fumigatus. For the same compound, in the test on Microsporum canis, the MIC was determined as 0.02 µg/mL (≈ 0.0476 µM).

In the case of `CN(Cc1ccc(C2(c3ccccc3)CC2)cc1)Cc1cccc2ccccc12`, the MIC was found to be 1.56 µg/mL (≈ 4.13 µM) against Candida albicans [1]; 0.1 µg/mL (≈ 0.265 µM) in the test with Sporothrix schenckii; 3.13 µg/mL (≈ 8.29 µM) against Candida albicans [2]; 0.006 µg/mL (≈ 0.0159 µM) in the test with Trichophyton benhamiae; 0.1 µg/mL (≈ 0.265 µM) against Candida parapsilosis; 1.56 µg/mL (≈ 4.13 µM) with Aspergillus fumigatus. In the test with Microsporum canis, this compound showed an MIC of 0.003 µg/mL (≈ 0.00795 µM).

Take `CN(Cc1ccc(Cc2ccccc2)cc1)Cc1cccc2ccccc12`: the MIC with Candida albicans [1] is 50 µg/mL (≈ 142 µM); against Sporothrix schenckii it was 1.56 µg/mL (≈ 4.44 µM); with Candida albicans [2], greater than 100 µg/mL; with Trichophyton benhamiae, 0.05 µg/mL (≈ 0.142 µM); against Candida parapsilosis it was 6.25 µg/mL (≈ 17.8 µM); in the test with Aspergillus fumigatus, greater than 100 µg/mL. The same compound showed an MIC against Microsporum canis of 0.05 µg/mL (≈ 0.142 µM).

Take `CN(Cc1ccc(C(C)(C)C)cc1)Cc1cccc2ccccc12` [BUTENAFINE]: the MIC was 12.5 µg/mL (≈ 39.4 µM) against Candida albicans [1]; 0.2 µg/mL (≈ 0.63 µM) with Sporothrix schenckii; 25 µg/mL (≈ 78.7 µM) in the test on Candida albicans [2]; 0.006 µg/mL (≈ 0.0189 µM) against Trichophyton benhamiae; 0.8 µg/mL (≈ 2.52 µM) in the test on Candida parapsilosis; 0.4 µg/mL (≈ 1.26 µM) in the test on Aspergillus fumigatus. For the same compound, inhibition of growth in the test with Microsporum canis (MIC) required 0.01 µg/mL (≈ 0.0315 µM).

For `COC1=CC(=O)C[C@@H](C)[C@]12Oc1c(Cl)c(OC)cc(OC)c1C2=O` [GRISEOFULVIN], the ED50 in the test with Cavia porcellus [3] was 40.7 mg/kg/day.

`CN(Cc1ccc(Nc2ccccc2)cc1)Cc1cccc2ccccc12`: the MIC in the test on Candida albicans [1] is greater than 200 µg/mL; against Sporothrix schenckii it was greater than 200 µg/mL; against Candida albicans [2], greater than 200 µg/mL; with Trichophyton benhamiae, greater than 100 µg/mL; in the test on Candida parapsilosis, greater than 200 µg/mL; in the test on Aspergillus fumigatus, greater than 200 µg/mL. The MIC in the test with Microsporum canis is greater than 100 µg/mL.

In the case of `CN(Cc1ccc(Oc2ccccc2)cc1)Cc1cccc2ccccc12`, the MIC in the test on Candida albicans [1] was greater than 200 µg/mL; in the test with Sporothrix schenckii, greater than 200 µg/mL; in the test with Candida albicans [2], greater than 200 µg/mL; against Trichophyton benhamiae it was 0.4 µg/mL (≈ 1.13 µM); against Candida parapsilosis, greater than 200 µg/mL; against Aspergillus fumigatus, greater than 200 µg/mL. For the same compound, the MIC in the test on Microsporum canis was 0.8 µg/mL (≈ 2.26 µM).

In the case of `CN(Cc1ccc(C(=O)c2ccccc2)cc1)Cc1cccc2ccccc12`, the MIC was greater than 200 µg/mL in the test on Candida albicans [1]; greater than 200 µg/mL against Sporothrix schenckii; greater than 200 µg/mL against Candida albicans [2]; 0.05 µg/mL (≈ 0.137 µM) in the test on Trichophyton benhamiae; 50 µg/mL (≈ 137 µM) with Candida parapsilosis; greater than 200 µg/mL in the test on Aspergillus fumigatus. The compound also yielded an MIC in the test with Microsporum canis of 0.1 µg/mL (≈ 0.274 µM).

As to `CCN(c1ccccc1)c1ccc(CN(C)Cc2cccc3ccccc23)cc1`, the MIC against Candida albicans [1] is greater than 200 µg/mL; with Sporothrix schenckii, 3.13 µg/mL (≈ 8.23 µM); with Candida albicans [2] it was greater than 200 µg/mL; in the test on Trichophyton benhamiae it was 0.006 µg/mL (≈ 0.0158 µM); in the test with Candida parapsilosis, 3.13 µg/mL (≈ 8.23 µM); against Aspergillus fumigatus, greater than 200 µg/mL. Besides, in the test with Microsporum canis, the MIC worked out at 0.006 µg/mL (≈ 0.0158 µM).
